Here are results for one compound from ChEMBL document CHEMBL4229344 (Eur J Med Chem, 2018).

For assay [1], the system named is Tyrosine-protein kinase ABL1 (Homo sapiens), P00519 [Q252H]. Put plainly: Binding affinity to human non-phosphorylated ABL1 Q252H mutant (S229 to K512 residues) expressed in mammalian expression system assessed as residual binding level at 1 uM by Kinomescan method relative to control. The procedure, abridged:
(§1)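 Kinome-wide single-concentration binding screen (KINOMEscan) at 1 μM against a panel of 468 purified kinases and mutants. Read-out is relative binding of each kinase compared with control. Selectivity across the panel was summarised as an S(10) score.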

Assay [2] has as its target Receptor-type tyrosine-protein kinase FLT3 (Homo sapiens) (UniProt P36888). Put plainly: Binding affinity to wild-type human partial length autoinhibited FLT3 (H564 to Y969 residues) expressed in mammalian expression system assessed as residual binding level at 1 uM by Kinomescan method relative to control.
Assay [3] relates to Receptor-type tyrosine-protein kinase FLT3 (Homo sapiens), P36888 [UNDEFINED MUTATION]. Put plainly: Binding affinity to human partial length FLT3 ITD/F691L double mutant expressed in bacterial expression system assessed as residual binding level at 1 uM by Kinomescan method relative to control. Put shortly:
as §1

Assay [4] has as its target Serine/threonine-protein kinase STK11 (Homo sapiens) (UniProt Q15831). The assay can be described thus: Binding affinity to wild-type human full length LKB1 (M1 to Q433 residues) expressed in bacterial expression system assessed as residual binding level at 1 uM by Kinomescan method relative to control. Put shortly: (§2)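 Single-concentration (1 μM) competition-binding screen run by KINOMEscan against a panel of 468 purified kinases and mutants. The read-out is the relative binding activity of the test compound to each kinase.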

Assay [5] has as its target Cyclin-dependent kinase 2 (Homo sapiens) (UniProt P24941). The assay can be described thus: Binding affinity to wild-type human full length CDK2 (M1 to L298 residues) expressed in bacterial expression system assessed as residual binding level at 1 uM by Kinomescan method relative to control. The procedure, abridged:
as §2

Assay [6] relates to Receptor-type tyrosine-protein kinase FLT3 (Homo sapiens), P36888 [UNDEFINED MUTATION]. The assay can be described thus: Binding affinity to human partial length FLT3 ITD/D835V double mutant expressed in bacterial expression system assessed as residual binding level at 1 uM by Kinomescan method relative to control. The procedure, abridged: as §1
Chain of Receptor-type tyrosine-protein kinase FLT3 (Homo sapiens), P36888 [UNDEFINED MUTATION] (P36888 whole entry, looked up, stated change not applied, the tested form may be a part): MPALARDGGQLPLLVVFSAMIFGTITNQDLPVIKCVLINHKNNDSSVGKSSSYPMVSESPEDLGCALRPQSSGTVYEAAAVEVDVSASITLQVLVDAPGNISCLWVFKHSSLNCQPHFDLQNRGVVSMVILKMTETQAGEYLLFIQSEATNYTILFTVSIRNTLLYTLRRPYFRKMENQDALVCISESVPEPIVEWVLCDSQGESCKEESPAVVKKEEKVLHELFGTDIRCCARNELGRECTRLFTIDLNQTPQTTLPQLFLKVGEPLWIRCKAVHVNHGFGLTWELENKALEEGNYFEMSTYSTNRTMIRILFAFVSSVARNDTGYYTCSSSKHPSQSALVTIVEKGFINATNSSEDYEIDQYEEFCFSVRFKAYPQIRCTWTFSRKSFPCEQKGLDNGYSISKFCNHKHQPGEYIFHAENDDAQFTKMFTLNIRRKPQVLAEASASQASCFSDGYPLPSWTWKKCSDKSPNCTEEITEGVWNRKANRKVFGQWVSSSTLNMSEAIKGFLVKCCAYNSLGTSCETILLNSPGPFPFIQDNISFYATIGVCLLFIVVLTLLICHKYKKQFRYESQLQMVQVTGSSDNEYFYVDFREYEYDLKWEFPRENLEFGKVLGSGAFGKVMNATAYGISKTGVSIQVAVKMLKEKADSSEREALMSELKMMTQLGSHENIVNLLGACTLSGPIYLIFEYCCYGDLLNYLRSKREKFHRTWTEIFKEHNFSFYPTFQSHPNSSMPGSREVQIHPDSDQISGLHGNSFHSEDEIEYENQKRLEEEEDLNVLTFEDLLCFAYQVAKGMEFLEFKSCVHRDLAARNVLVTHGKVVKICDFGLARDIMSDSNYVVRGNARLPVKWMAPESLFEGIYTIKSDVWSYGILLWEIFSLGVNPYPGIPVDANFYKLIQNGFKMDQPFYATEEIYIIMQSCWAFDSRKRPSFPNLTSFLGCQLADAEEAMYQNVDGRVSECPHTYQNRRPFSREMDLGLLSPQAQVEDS
The target in assay [7] is Serine/threonine-protein kinase WNK4 (Homo sapiens) (UniProt Q96J92). The assay can be described thus: Binding affinity to wild-type human partial length WNK4 (A31 to D461 residues) expressed in mammalian expression system assessed as residual binding level at 1 uM by Kinomescan method relative to control.
Chain of Serine/threonine-protein kinase WNK4 (Homo sapiens) (Q96J92 whole entry, the tested form may be a part): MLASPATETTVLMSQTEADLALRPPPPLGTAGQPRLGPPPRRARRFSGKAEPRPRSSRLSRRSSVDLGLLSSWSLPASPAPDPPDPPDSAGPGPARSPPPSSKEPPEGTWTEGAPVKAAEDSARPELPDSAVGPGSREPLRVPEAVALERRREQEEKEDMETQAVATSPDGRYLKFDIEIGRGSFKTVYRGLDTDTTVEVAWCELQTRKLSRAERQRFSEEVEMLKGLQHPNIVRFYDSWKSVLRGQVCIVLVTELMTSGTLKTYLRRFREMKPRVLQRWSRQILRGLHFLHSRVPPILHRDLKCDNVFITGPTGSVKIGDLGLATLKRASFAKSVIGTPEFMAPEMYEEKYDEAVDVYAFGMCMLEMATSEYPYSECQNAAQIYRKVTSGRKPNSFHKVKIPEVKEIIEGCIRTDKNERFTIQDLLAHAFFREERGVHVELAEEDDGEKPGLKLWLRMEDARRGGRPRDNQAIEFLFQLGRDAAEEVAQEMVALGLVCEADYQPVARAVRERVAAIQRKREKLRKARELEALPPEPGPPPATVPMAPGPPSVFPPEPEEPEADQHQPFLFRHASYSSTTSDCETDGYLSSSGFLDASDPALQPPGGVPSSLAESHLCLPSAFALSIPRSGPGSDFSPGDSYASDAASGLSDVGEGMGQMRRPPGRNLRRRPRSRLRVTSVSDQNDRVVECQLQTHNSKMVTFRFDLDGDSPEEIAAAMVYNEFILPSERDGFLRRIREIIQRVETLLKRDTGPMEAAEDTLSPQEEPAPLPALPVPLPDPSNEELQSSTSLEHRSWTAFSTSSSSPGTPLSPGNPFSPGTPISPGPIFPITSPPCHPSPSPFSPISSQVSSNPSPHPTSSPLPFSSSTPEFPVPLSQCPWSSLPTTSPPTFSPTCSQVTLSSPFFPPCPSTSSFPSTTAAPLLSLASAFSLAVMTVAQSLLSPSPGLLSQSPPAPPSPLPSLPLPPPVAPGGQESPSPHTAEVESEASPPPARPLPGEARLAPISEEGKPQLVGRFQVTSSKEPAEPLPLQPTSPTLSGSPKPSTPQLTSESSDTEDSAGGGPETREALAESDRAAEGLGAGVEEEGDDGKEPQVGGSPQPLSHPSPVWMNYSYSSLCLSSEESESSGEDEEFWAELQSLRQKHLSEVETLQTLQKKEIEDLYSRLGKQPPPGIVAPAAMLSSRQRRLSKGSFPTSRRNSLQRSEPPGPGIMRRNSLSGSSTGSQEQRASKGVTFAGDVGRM
For assay [8], the target named is Testis-specific serine/threonine-protein kinase 1 (Homo sapiens) (UniProt Q9BXA7). The assay can be described thus: Binding affinity to wild-type human full length TSSK1B (M1 to Q367 residues) expressed in bacterial expression system assessed as residual binding level at 1 uM by Kinomescan method relative to control. Put shortly: (§3)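 Single-concentration KINOMEscan (DiscoverX) binding screen at 1 μM against a panel of 468 purified kinases and mutants. The read-out is binding relative to control.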

The target in assay [9] is Tyrosine-protein kinase ABL1 (Homo sapiens, UniProt P00519). Put plainly: Inhibition of ABL1 (unknown origin) using poly(4:1 Glu,Tyr) peptide as substrate preincubated for 1 hr followed by addition of ATP and measured after 30 mins by ADP-Glo bioluminescence assay. (In general: ADP-Glo turns the ADP formed in a reaction into a luminescent signal.)
Assay [10] addresses Mitogen-activated protein kinase kinase kinase kinase 4 (Homo sapiens) (UniProt O95819). Put plainly: Binding affinity to wild-type human partial length MAP4K4 (M1 to R310 residues) expressed in bacterial expression system assessed as residual binding level at 1 uM by Kinomescan method relative to control. Put shortly: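 Kinome-wide competition binding screen against a panel of 468 purified kinases/mutants, with the test compound at a single concentration of 1 μM. Read-out is the relative binding activity of each kinase in the presence of compound.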

Assay [11] has as its target TGF-beta receptor type-2 (Homo sapiens) (UniProt P37173). The assay can be described thus: Binding affinity to wild-type human partial length TGFBR2 (I218 to K567 residues) expressed in bacterial expression system assessed as residual binding level at 1 uM by Kinomescan method relative to control.
The test system of assay [12] is Fibroblast growth factor receptor 3 (Homo sapiens), P22607 [G697C]. The assay can be described thus: Binding affinity to human partial length FGFR3 G697C mutant (R442 to S771 residues) expressed in bacterial expression system assessed as residual binding level at 1 uM by Kinomescan method relative to control. The procedure, abridged:
as §1

The target in assay [13] is Activin receptor type-2A (Homo sapiens) (UniProt P27037). The assay can be described thus: Binding affinity to wild-type human ACVR2A (V171 to T499 residues) expressed in bacterial expression system assessed as residual binding level at 1 uM by Kinomescan method relative to control. The procedure, abridged: as §2
The subject of assay [14] is NCI-H1703. Put plainly: Induction of apoptosis in human NCI-H1703 cells assessed as cleaved PARP expression level after 72 hrs in presence of PDGF-AA by Western blot analysis. Type of assay: functional, cell-based. The procedure, abridged: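 Cells exposed to compound or DMSO for the stated periods, then lysed and immunoblotted for PARP and caspase-3 cleavage, with β-actin as loading control. NCI-H1703 stimulation used PDGF AA at 100 ng/mL.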
(In general: In western blotting, separated proteins are transferred to a membrane and probed.)

Assay [15] concerns Phosphatidylinositol 4,5-bisphosphate 3-kinase catalytic subunit alpha isoform (Homo sapiens), P42336 [H1047Y]. Put plainly: Binding affinity to human partial length PIK3CA H1047Y mutant (R108 to N1068 residues) expressed in mammalian expression system assessed as residual binding level at 1 uM by Kinomescan method relative to control. Put shortly: as §1
The target in assay [16] is Mitogen-activated protein kinase kinase kinase kinase 1 (Homo sapiens) (UniProt Q92918). Put plainly: Binding affinity to wild-type human full length HPK1 (M1 to R799 residues) expressed in bacterial expression system assessed as residual binding level at 1 uM by Kinomescan method relative to control. Put shortly: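 KINOMEscan competition binding against 468 purified kinases/mutants, test compound at 1 µM; residual binding relative to control.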

Assay [17] deals with Mast/stem cell growth factor receptor Kit (Homo sapiens, UniProt P10721). Put plainly: Binding affinity to wild-type human partial length KIT (I571 to D952 residues) expressed in bacterial expression system assessed as residual binding level at 1 uM by Kinomescan method relative to control.
Chain of Mast/stem cell growth factor receptor Kit (P10721 whole entry, the tested form may be a part): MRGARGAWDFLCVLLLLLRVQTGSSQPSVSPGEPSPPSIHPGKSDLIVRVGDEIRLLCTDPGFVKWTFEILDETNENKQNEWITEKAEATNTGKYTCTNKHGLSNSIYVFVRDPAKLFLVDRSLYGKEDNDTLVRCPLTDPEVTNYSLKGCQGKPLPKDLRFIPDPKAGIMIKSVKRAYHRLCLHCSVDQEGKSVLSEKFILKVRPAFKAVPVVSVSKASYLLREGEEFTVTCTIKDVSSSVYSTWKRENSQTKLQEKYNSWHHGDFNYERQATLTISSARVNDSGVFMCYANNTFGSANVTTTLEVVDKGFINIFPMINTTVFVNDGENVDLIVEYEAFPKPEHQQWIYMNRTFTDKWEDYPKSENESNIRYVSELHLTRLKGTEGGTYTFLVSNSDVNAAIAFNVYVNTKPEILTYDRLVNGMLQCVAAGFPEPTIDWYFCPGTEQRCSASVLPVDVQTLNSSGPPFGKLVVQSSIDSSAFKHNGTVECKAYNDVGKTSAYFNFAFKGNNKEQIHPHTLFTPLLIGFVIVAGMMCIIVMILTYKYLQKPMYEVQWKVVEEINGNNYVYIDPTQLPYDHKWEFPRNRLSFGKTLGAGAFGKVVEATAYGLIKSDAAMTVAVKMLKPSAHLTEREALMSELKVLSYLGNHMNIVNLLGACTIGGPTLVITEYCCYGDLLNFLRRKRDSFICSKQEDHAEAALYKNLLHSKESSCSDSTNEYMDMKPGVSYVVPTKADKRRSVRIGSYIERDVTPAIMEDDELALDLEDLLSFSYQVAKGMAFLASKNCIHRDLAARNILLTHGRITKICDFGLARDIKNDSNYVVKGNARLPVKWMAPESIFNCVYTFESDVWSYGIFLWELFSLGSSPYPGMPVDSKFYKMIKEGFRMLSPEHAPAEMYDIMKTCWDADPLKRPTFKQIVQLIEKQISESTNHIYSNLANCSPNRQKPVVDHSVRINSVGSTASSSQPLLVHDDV
Assay [18] concerns the target Macrophage-stimulating protein receptor (Homo sapiens) (UniProt Q04912). Put plainly: Binding affinity to wild-type human partial length MST1R (I1057 to L1363 residues) expressed in bacterial expression system assessed as residual binding level at 1 uM by Kinomescan method relative to control.
Assay [19] has as its system Epidermal growth factor receptor (Homo sapiens), P00533 [UNDEFINED MUTATION]. The assay can be described thus: Binding affinity to human partial length EGFR L747-S752del/P753S mutant expressed in bacterial expression system assessed as residual binding level at 1 uM by Kinomescan method relative to control. Put shortly: as §1
The target of assay [20] is Cyclin-dependent kinase 18 (Homo sapiens) (UniProt Q07002). The assay can be described thus: Binding affinity to wild-type human full length PCTK3 (M3 to F474 residues) expressed in bacterial expression system assessed as residual binding level at 1 uM by Kinomescan method relative to control. Put shortly:
as §3

Assay [21] has as its target Platelet-derived growth factor receptor alpha (Homo sapiens, UniProt P16234). Put plainly: Inhibition of PDGF-induced PDGFRalpha autophosphorylation at Y1018 residue in human NCI-H1703 cells after 2 hrs in presence of PDGF-AA by Western blot analysis. It is filed as cell-based.

Active and inactive are the calls of the source. The calls are words filed in the database; no cut-off is given here.

Chain of Fibroblast growth factor receptor 3 (Homo sapiens), P22607 [G697C] (P22607 whole entry G697C, the tested form may be a part): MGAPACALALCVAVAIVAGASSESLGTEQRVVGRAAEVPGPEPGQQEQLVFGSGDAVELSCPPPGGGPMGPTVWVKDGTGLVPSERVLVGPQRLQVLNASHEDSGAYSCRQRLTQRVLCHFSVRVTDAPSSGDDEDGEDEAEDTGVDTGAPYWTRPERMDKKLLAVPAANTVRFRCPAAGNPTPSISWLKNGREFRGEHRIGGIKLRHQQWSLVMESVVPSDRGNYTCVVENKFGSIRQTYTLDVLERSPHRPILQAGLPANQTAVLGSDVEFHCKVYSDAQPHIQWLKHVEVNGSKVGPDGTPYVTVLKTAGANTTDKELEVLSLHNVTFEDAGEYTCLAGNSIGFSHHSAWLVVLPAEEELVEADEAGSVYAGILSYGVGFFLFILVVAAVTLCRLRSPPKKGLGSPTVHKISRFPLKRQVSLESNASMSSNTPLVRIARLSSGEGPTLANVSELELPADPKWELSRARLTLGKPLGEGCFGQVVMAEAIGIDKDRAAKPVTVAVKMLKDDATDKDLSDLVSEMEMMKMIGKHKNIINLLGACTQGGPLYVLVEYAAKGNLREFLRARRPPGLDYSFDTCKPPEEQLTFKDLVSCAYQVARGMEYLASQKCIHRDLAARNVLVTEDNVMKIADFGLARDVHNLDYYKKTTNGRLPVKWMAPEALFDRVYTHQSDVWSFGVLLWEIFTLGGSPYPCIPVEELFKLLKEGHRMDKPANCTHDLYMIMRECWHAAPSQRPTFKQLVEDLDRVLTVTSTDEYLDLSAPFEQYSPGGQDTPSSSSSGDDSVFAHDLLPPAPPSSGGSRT
Chain of Platelet-derived growth factor receptor alpha (P16234 whole entry): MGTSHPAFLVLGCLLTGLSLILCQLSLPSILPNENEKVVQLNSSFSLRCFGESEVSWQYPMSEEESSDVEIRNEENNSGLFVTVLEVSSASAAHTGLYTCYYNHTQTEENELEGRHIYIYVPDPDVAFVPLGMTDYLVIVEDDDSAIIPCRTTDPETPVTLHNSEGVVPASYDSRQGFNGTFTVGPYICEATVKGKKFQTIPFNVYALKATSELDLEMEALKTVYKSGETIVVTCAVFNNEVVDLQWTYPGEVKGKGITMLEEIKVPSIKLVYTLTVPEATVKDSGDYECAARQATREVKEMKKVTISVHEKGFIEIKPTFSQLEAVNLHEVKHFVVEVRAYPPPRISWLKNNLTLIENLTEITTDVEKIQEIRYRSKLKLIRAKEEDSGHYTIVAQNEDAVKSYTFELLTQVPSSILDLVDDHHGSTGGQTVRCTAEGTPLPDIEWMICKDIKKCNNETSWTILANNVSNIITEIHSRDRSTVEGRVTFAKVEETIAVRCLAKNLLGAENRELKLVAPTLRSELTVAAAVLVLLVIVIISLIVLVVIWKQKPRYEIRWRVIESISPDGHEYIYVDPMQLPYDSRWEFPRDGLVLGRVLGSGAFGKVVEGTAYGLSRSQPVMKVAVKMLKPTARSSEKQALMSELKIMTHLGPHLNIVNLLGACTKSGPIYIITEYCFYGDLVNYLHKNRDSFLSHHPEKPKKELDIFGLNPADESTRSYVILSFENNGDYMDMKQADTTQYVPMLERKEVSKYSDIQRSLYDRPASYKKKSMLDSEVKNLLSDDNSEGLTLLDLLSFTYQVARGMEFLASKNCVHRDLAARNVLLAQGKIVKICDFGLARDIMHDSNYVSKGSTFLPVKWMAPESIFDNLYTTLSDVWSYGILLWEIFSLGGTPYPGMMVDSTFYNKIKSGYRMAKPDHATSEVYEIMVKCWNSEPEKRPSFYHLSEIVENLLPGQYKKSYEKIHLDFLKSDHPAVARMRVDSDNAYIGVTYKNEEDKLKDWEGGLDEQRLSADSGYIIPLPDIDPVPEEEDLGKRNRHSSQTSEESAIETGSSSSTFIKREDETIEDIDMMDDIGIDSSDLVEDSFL

Broadly, the IC50 is the concentration at which inhibition is half-maximal. Read a low IC50 as inhibition by little substance. With `Cc1ccc(NC(=O)c2ccc(CN(CCN(C)C)C(=O)c3cccnc3)cc2)cc1Nc1nccc(-c2cccnc2)n1`, the Activity in assay [1] was 23%; in assay [2] it was 100%; in assay [3], 100%; in [4] it was 99%; in assay [5] it was 95%; in [6] it was 98%. Moreover, the Activity in [7] was 100%; in [8], 99%; in assay [10], 87%; in [11], 100%; in assay [12] it was 100%; in assay [13], 96%. The Activity in [15] was 76%; in [16] it was 94%; in assay [17], 2.2%; in assay [18], 100%; in assay [19], 96%; in assay [20], 95%. Further, in [9], the IC50 was above 10 µM. The outcome in assay [14] was Active. In assay [21], the inhibition entry was “Dose-dependent effect”.
